Test results from ChEMBL document CHEMBL3994615, “Design, synthesis and antibacterial evaluation of novel pleuromutilin derivatives possessing piperazine linker” (2017).
Values after ≈ are worked out from the molar mass of the structure shown.

Assays:
Type in all cases: functional
Staphylococcus aureus [1] = experiment: Antibacterial activity against methicillin-resistant Staphylococcus aureus ATCC 43300 after overnight incubation by broth dilution method
Procedure, shortened: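 CLSI broth dilution MIC in Mueller-Hinton broth. Compounds were dissolved in methanol, diluted in broth, and tested over a two-fold range, with final methanol 1.25% in the top well. Inoculum was colonies in saline after 18–24 h growth at 37 °C in 5% CO2. Plates ran 24 h at 37 °C. MIC was the lowest concentration preventing visible growth. Duplicate wells, drug-free and solvent controls.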

Staphylococcus aureus [2] = experiment: Antibacterial activity against Staphylococcus aureus ATCC 29213 after overnight incubation by broth dilution method
Procedure, shortened: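 CLSI broth microdilution MIC. Compounds dissolved in methanol, diluted to working solution in Mueller-Hinton broth. Strain recovered in broth 18–24 h at 37 °C, 5% CO2; colonies suspended in saline for inoculum. Final test range 0.016–32, plates incubated 24 h at 37 °C. MIC read as the lowest concentration preventing visible growth. Duplicates, with drug-free and solvent-blank columns; final methanol 1.25%.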

Enterococcus faecalis = experiment: Antibacterial activity against Enterococcus faecalis ATCC 29212 after overnight incubation by broth dilution method
Procedure, shortened: (§1)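 CLSI broth microdilution MIC. Compounds dissolved in methanol, diluted to working solution in Brain Heart Infusion broth. Organisms recovered in broth 18–24 h at 37 °C, 5% CO2; inoculum from colonies suspended in saline. Test range 0.016–32 (final), incubated 24 h at 37 °C. MIC taken as the lowest concentration inhibiting visible growth. Run in duplicate with drug-free and solvent-blank columns; final methanol 1.25%.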

Enterococcus faecium = experiment: Antibacterial activity against Enterococcus faecium ATCC 35667 after overnight incubation by broth dilution method; procedure, shortened: as §1
Staphylococcus aureus [3] = experiment: Antibacterial activity against methicillin-resistant Staphylococcus aureus ATCC 43300 infected in neutropenic mouse assessed as mouse survival rate at 40 mg/kg, iv administered 1 hr post infection relative to control; settings: ATCC 43300, iv
Procedure, shortened: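 Female ICR mice (23–25 g) were made neutropenic with cyclophosphamide ip, 150 mg/kg 4 days and 100 mg/kg 1 day before infection. They were infected ip with 0.5 mL of ~10⁷ CFU/mL MRSA, then given compound iv at 40 mg/kg 1 h post-infection, with tiamulin given the same way as comparator. 10 mice per group; survival recorded.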

SMILES	MIC (Staphylococcus aureus [1])	MIC (Staphylococcus aureus [2])	MIC (Enterococcus faecalis)	MIC (Enterococcus faecium)	survival at 40 mg/kg (Staphylococcus aureus [3])
C=C[C@]1(C)C[C@@H](OC(=O)CN2CCN(C(=O)CN3CCN(C)CC3)CC2)[C@]2(C)[C@H](C)CC[C@]3(CCC(=O)[C@H]32)[C@@H](C)[C@@H]1O	0.125 µg/mL (≈ 0.213 µM)	0.5 µg/mL (≈ 0.852 µM)	2 µg/mL (≈ 3.41 µM)	> 32 µg/mL	
C=C[C@]1(C)C[C@@H](OC(=O)CN2CCN(C(=O)CN3CCN(c4ccc(OC)cc4)CC3)CC2)[C@]2(C)[C@H](C)CC[C@]3(CCC(=O)[C@H]32)[C@@H](C)[C@@H]1O	0.25 µg/mL (≈ 0.368 µM)	0.5 µg/mL (≈ 0.736 µM)	2 µg/mL (≈ 2.95 µM)	> 32 µg/mL	
C=C[C@]1(C)C[C@@H](OC(=O)CS[C@@H]2C[C@H]3CC[C@@H](C2)N3C)[C@]2(C)[C@H](C)CC[C@]3(CCC(=O)[C@H]32)[C@@H](C)[C@@H]1O [RETAPAMULIN]	0.0625 µg/mL (≈ 0.121 µM)	0.0625 µg/mL (≈ 0.121 µM)		> 32 µg/mL	
C=C[C@]1(C)C[C@@H](OC(=O)CO)[C@]2(C)[C@H](C)CC[C@]3(CCC(=O)[C@H]32)[C@@H](C)[C@@H]1O [PLEUROMULIN]	2 µg/mL (≈ 5.28 µM)	8 µg/mL (≈ 21.1 µM)	16 µg/mL (≈ 42.3 µM)	> 32 µg/mL	
C=C[C@]1(C)C[C@@H](OC(=O)CN2CCN(C(=O)CN3CCN(c4ccccc4O)CC3)CC2)[C@]2(C)[C@H](C)CC[C@]3(CCC(=O)[C@H]32)[C@@H](C)[C@@H]1O	0.5 µg/mL (≈ 0.752 µM)	1 µg/mL (≈ 1.5 µM)	2 µg/mL (≈ 3.01 µM)	> 32 µg/mL	
C=C[C@]1(C)C[C@@H](OC(=O)CN2CCNCC2)[C@]2(C)[C@H](C)CC[C@]3(CCC(=O)[C@H]32)[C@@H](C)[C@@H]1O	1 µg/mL (≈ 2.24 µM)	2 µg/mL (≈ 4.48 µM)	8 µg/mL (≈ 17.9 µM)	> 32 µg/mL	
C=C[C@]1(C)C[C@@H](OC(=O)CN2CCN(C(=O)CCl)CC2)[C@]2(C)[C@H](C)CC[C@]3(CCC(=O)[C@H]32)[C@@H](C)[C@@H]1O	> 32 µg/mL	> 32 µg/mL	> 32 µg/mL	> 32 µg/mL	
C=C[C@]1(C)C[C@@H](OC(=O)CN2CCN(C(=O)CN3CCN(c4cccc([N+](=O)[O-])c4)CC3)CC2)[C@]2(C)[C@H](C)CC[C@]3(CCC(=O)[C@H]32)[C@@H](C)[C@@H]1O	0.0625 µg/mL (≈ 0.0901 µM)	0.25 µg/mL (≈ 0.36 µM)	2 µg/mL (≈ 2.88 µM)	> 32 µg/mL	
C=C[C@]1(C)C[C@@H](OC(=O)CN2CCN(C(=O)CN3CCN(c4ccccc4OC)CC3)CC2)[C@]2(C)[C@H](C)CC[C@]3(CCC(=O)[C@H]32)[C@@H](C)[C@@H]1O	0.5 µg/mL (≈ 0.736 µM)	0.5 µg/mL (≈ 0.736 µM)	4 µg/mL (≈ 5.89 µM)	> 32 µg/mL	
C=C[C@]1(C)C[C@@H](OC(=O)CN2CCN(C(=O)CN3CCN(c4ccc(C)cc4)CC3)CC2)[C@]2(C)[C@H](C)CC[C@]3(CCC(=O)[C@H]32)[C@@H](C)[C@@H]1O	0.125 µg/mL (≈ 0.189 µM)	0.25 µg/mL (≈ 0.377 µM)	2 µg/mL (≈ 3.02 µM)	> 32 µg/mL	
C=C[C@]1(C)C[C@@H](OC(=O)CN2CCN(C(=O)CN3CCN(c4ccccc4Cl)CC3)CC2)[C@]2(C)[C@H](C)CC[C@]3(CCC(=O)[C@H]32)[C@@H](C)[C@@H]1O	0.015 µg/mL (≈ 0.022 µM)	0.5 µg/mL (≈ 0.732 µM)	4 µg/mL (≈ 5.85 µM)	> 32 µg/mL	
C=C[C@]1(C)C[C@@H](OC(=O)CN2CCN(C(=O)CN3CCN(c4cccc(OC)c4)CC3)CC2)[C@]2(C)[C@H](C)CC[C@]3(CCC(=O)[C@H]32)[C@@H](C)[C@@H]1O	0.25 µg/mL (≈ 0.368 µM)	0.25 µg/mL (≈ 0.368 µM)	2 µg/mL (≈ 2.95 µM)	> 32 µg/mL	
C=C[C@]1(C)C[C@@H](OC(=O)CN2CCN(C(=O)CN3CCN(c4cccc(Cl)c4)CC3)CC2)[C@]2(C)[C@H](C)CC[C@]3(CCC(=O)[C@H]32)[C@@H](C)[C@@H]1O	0.03 µg/mL (≈ 0.0439 µM)	0.25 µg/mL (≈ 0.366 µM)	2 µg/mL (≈ 2.93 µM)	> 32 µg/mL	
C=C[C@]1(C)C[C@@H](OC(=O)CN2CCN(C(=O)CN3CCN(c4cccc(O)c4)CC3)CC2)[C@]2(C)[C@H](C)CC[C@]3(CCC(=O)[C@H]32)[C@@H](C)[C@@H]1O	0.25 µg/mL (≈ 0.376 µM)	0.5 µg/mL (≈ 0.752 µM)	2 µg/mL (≈ 3.01 µM)	> 32 µg/mL	
C=C[C@]1(C)C[C@@H](OC(=O)CSC(C)(C)CNC(=O)[C@H](N)C(C)C)[C@]2(C)[C@H](C)CC[C@]3(CCC(=O)[C@H]32)[C@@H](C)[C@@H]1O [VALNEMULIN]	0.03 µg/mL (≈ 0.0531 µM)	0.125 µg/mL (≈ 0.221 µM)	1 µg/mL (≈ 1.77 µM)	> 32 µg/mL	
C=C[C@]1(C)C[C@@H](OC(=O)CN2CCN(C(=O)CN3CCN(c4cccc(C)c4)CC3)CC2)[C@]2(C)[C@H](C)CC[C@]3(CCC(=O)[C@H]32)[C@@H](C)[C@@H]1O	0.25 µg/mL (≈ 0.377 µM)	0.5 µg/mL (≈ 0.754 µM)	4 µg/mL (≈ 6.03 µM)	> 32 µg/mL	
C=C[C@]1(C)C[C@@H](OC(=O)CN2CCN(C(=O)CN3CCN(c4ccc(Cl)cc4)CC3)CC2)[C@]2(C)[C@H](C)CC[C@]3(CCC(=O)[C@H]32)[C@@H](C)[C@@H]1O	0.015 µg/mL (≈ 0.022 µM)	0.125 µg/mL (≈ 0.183 µM)	2 µg/mL (≈ 2.93 µM)	> 32 µg/mL	50%
C=C[C@]1(C)C[C@@H](OC(=O)CN2CCN(C(=O)CN3CCN(c4ccc([N+](=O)[O-])cc4)CC3)CC2)[C@]2(C)[C@H](C)CC[C@]3(CCC(=O)[C@H]32)[C@@H](C)[C@@H]1O	0.015 µg/mL (≈ 0.0216 µM)	0.125 µg/mL (≈ 0.18 µM)	1 µg/mL (≈ 1.44 µM)	> 32 µg/mL	
C=C[C@]1(C)C[C@@H](OC(=O)CN2CCN(C(=O)CN3CCN(c4ccccc4[N+](=O)[O-])CC3)CC2)[C@]2(C)[C@H](C)CC[C@]3(CCC(=O)[C@H]32)[C@@H](C)[C@@H]1O	0.0625 µg/mL (≈ 0.0901 µM)	0.0625 µg/mL (≈ 0.0901 µM)	2 µg/mL (≈ 2.88 µM)	> 32 µg/mL	
C=C[C@]1(C)C[C@@H](OC(=O)CSCCN(CC)CC)[C@]2(C)[C@H](C)CC[C@]3(CCC(=O)[C@H]32)[C@@H](C)[C@@H]1O [TIAMULIN]	0.125 µg/mL (≈ 0.253 µM)	0.5 µg/mL (≈ 1.01 µM)	2 µg/mL (≈ 4.05 µM)	> 32 µg/mL	10%
C=C[C@]1(C)C[C@@H](OC(=O)CN2CCN(C(=O)CN3CCN(c4ccccc4)CC3)CC2)[C@]2(C)[C@H](C)CC[C@]3(CCC(=O)[C@H]32)[C@@H](C)[C@@H]1O	0.125 µg/mL (≈ 0.193 µM)	0.25 µg/mL (≈ 0.385 µM)	4 µg/mL (≈ 6.16 µM)	> 32 µg/mL	
C=C[C@]1(C)C[C@@H](OC(=O)CN2CCN(C(=O)CN3CCN(c4ccccc4C)CC3)CC2)[C@]2(C)[C@H](C)CC[C@]3(CCC(=O)[C@H]32)[C@@H](C)[C@@H]1O	0.0625 µg/mL (≈ 0.0943 µM)	0.25 µg/mL (≈ 0.377 µM)	2 µg/mL (≈ 3.02 µM)	> 32 µg/mL	
C=C[C@]1(C)C[C@@H](OC(=O)CN2CCN(C(=O)CN3CCN(c4ccc(O)cc4)CC3)CC2)[C@]2(C)[C@H](C)CC[C@]3(CCC(=O)[C@H]32)[C@@H](C)[C@@H]1O	1 µg/mL (≈ 1.5 µM)	2 µg/mL (≈ 3.01 µM)	8 µg/mL (≈ 12 µM)	> 32 µg/mL	
